# Compound activity deposited in PubChem by The Scripps Research Institute Molecular Screening Center.
# GPR7 antagonist = GPR7 receptor antagonists, primary screen, cell-based, fluorescence, single concentration | AID 1861, 2009 | inhibition, % at 4.4 µM | Neuropeptides B/W receptor type 1 (Homo sapiens), P48145 | 1.1% of 290,000 active | GPR7-expressing cells, fluorescence antagonist assay; in the data active = inhibition above about 16%, passing the limit was not always enough;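 also: cells stimulated with the agonist NPW; 0% = agonist with vehicle and 100% = vehicle without agonist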
# OX1R antag-1 = OX1R (HCRTR1) antagonists, primary screen, fluorescence, CHO/OX1R cells, Fluo-8 calcium, orexin A; Fluo-8 calcium fluorescence; AID 434989, 2010; inhibition, % at 5 µM; Orexin/Hypocretin receptor type 1 (Homo sapiens), O43613; 0.43% of 330,000 active;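 active = inhibition above its plate's threshold, mean inhibition of all tested compounds on the plate plus 3 SD, cut at about 37% in these data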;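 also: 0% = orexin A challenge wells and 100% = SB-334867-A antagonist wells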
# TAAR1 ag = human TAAR1 agonists, primary screen, Fluo-8 calcium fluorescence, CHO RD-HGA16 cells | Trace amine-associated receptor 1 (Homo sapiens), Q96RJ0 | vehicle wells 0%, saturating PEA agonist 100% | activation, % at 3 µM | 0.99% of 360,000 active | AID 624467, 2012;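 active = activation above the mean activation of all test compounds in the run plus 3 SD, cut at about 38% in these data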
# Target sequence (Q96RJ0 whole entry, looked up): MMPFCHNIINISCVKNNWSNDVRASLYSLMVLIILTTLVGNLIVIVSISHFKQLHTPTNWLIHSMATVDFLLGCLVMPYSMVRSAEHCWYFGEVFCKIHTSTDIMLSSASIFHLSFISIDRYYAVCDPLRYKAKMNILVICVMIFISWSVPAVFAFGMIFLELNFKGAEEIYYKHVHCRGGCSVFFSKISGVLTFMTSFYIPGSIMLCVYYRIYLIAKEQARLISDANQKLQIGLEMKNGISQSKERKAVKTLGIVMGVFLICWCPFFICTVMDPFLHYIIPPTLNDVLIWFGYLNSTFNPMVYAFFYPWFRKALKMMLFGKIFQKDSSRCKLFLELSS
#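 Repeats: no replicates (n 1) | Material: CHO-derived RD-HGA16 cells with stable Gα16 and human TAAR1 | Technique: Kinetic Fluo-8 calcium fluorescence | Schedule: 17-24 h seeding, 75 min 37 °C dye, 30 min RT | Evaluation: % activation from peak over basal fluorescence ratio, DMSO-to-PEA scaled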
# OX1R antag-2 = antagonists of human orexin 1 receptor (OX1R); Orexin/Hypocretin receptor type 1 (Homo sapiens), O43613; OX1R-expressing cells, FRET antagonist read-out; inhibition, % at 6.6 µM; 1.8% of 330,000 active; AID 485270, 2010; in the data active = inhibition mostly above about 38%, no sharp cut-off; inactive = mostly below about 40%;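 also: 0% = agonist challenge alone and 100% = reference antagonist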
# CHO parental Ca = ATP-evoked calcium signal inhibitors, parental CHO, primary screen, counter-screen for OX1R antagonist project, cell-based, fluorescence, Fluo-8 calcium dye | parental CHO-K1, ATP-induced calcium, Fluo-8 fluorescence | AID 463079, 2010 | inhibition, % at 5.6 µM | 0.63% of 330,000 active;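 active = inhibition above that plate's mean sample inhibition plus 3 SD, cut at about 26% in these data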;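 also: 0% = ATP-challenged DMSO wells and 100% = DMSO wells without ATP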
#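 Material – parental CHO cells · Reagent – ATP stimulus · Compound – single nominal dose of 5.6 µM per compound · Detection – Fluo-8 fluorescence · Read-out basis – percent inhibition of calcium signal · Controls – ATP-challenged DMSO wells low, unchallenged DMSO wells high · Repeats – no replicates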
# TAAR1 antag = human TAAR1 antagonists, primary screen, Fluo-8 calcium fluorescence, CHO RD-HGA16 cells; Trace amine-associated receptor 1 (Homo sapiens), Q96RJ0; antagonist; AID 624466, 2012; 1.5% of 360,000 active; inhibition, % at 3 µM;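 active = inhibition above a per-plate cutoff, the mean inhibition of test compounds on that plate plus 3 SD, cut at about 49% in these data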;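 also: 0% = DMSO plus EC80 beta-PEA response and 100% = DMSO alone without agonist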
#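 Test system: RD-HGA16 CHO cells with stable hTAAR1 and Gα16 / Probe or stimulus: EC80 β-phenethylamine stimulus / Times: seeding 17-24 h prior, 75-min 37 °C, 30-min RT dye loading / Detection: Fluo-8 calcium-sensitive fluorescence / Read-out basis: % inhibition scaled between DMSO and EC80 PEA controls / Repeats: singlicate, one well per test compound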
# GPR7 antag conf = GPR7 receptor antagonists, confirmation, cell-based, fluorescence, single concentration; 52% of 2,400 active; shares compounds with GPR7 antagonist; AID 1952, 2009; GPR7-expressing cells, calcium fluorescence antagonist mode; inhibition, % at 4.4 µM; in the data active = inhibition above about 24%;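 also: stimulated with the GPR7 agonist NPW; 0% = agonist plus vehicle and 100% = vehicle alone without agonist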
# MCHR1 antagonist = MCHR1 antagonists in cells, counter-screen for GPR7 antagonist project, cell-based, fluorescence, human. shares compounds with GPR7 antagonist. MCHR1-expressing cells, fluorescence antagonist assay. inhibition, % at 4.4 µM. 62% of 2,400 active. AID 2148, 2009; in the data active = inhibition above about 22%;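 also: 0% = vehicle with agonist and 100% = vehicle without agonist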
# TAAR1 ag conf = human TAAR1 agonists, retest of hits, confirmation, Fluo-8 calcium fluorescence, CHO RD-HGA16 cells; shares compounds with TAAR1 ag; activation, % at 3 µM; AID 651783, 2012; scaled: DMSO 0%, maximal phenethylamine 100%; 82% of 2,400 active;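 active = activation above a cutoff set at the run's mean compound activation plus 3 SD, cut at about 39% in these data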
# Ga16 nonsel ag = nonselective calcium mobilization agonists, CHO-Ga16 cells, counter-screen for hTAAR1 agonist project, cell-based, fluorescence, CHO-Ga16 parental line | shares compounds with TAAR1 ag | Fluo-8 calcium fluorescence; normalized to maximal ATP response, DMSO zero | activation, % at 3 µM | 50% of 2,400 active | AID 651787, 2012;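 active = activation above the run cutoff, the mean activation over all tested wells plus 3 SD, cut at about 12% in these data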;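 also: 0% = DMSO wells and 100% = maximal ATP response on the peak over basal ratio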
# TAAR1 desens = TAAR1 desensitization by agonist hits, confirmation, counter-screen for TAAR1 agonist project, cell-based, fluorescence, tachyphylaxis; shares compounds with TAAR1 ag; CHO RD-HGA16 hTAAR1, Fluo-8 calcium, beta-PEA response inhibition; inhibition, % at 3 µM; 46% of 2,400 active; AID 651951, 2012;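 active = inhibition above the run cutoff, the mean inhibition of all test compounds plus 3 SD, cut at about 49% in these data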;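 also: beta-PEA stimulus applied at its EC80; loss of beta-PEA calcium signal after compound pretreatment read as receptor desensitization; 0% = DMSO with beta-PEA at EC80 and 100% = DMSO alone without agonist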
# Ga16 nonsel ant = inhibition of ATP-evoked calcium response in CHO-Ga16 cells, counter-screen for TAAR1 agonist project, cell-based, fluorescence; shares compounds with TAAR1 ag; CHO-Ga16 ATP-induced calcium, Fluo-8 fluorescence; inhibition, % at 3 µM; 39% of 2,400 active;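 active = inhibition above the plate's mean compound inhibition plus 3 SD, computed per plate, cut at about 22% in these data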;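 also: 0% = EC80 ATP with DMSO and 100% = DMSO wells without ATP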
# Active calls of the source: *; nt = no result shown. Only some compounds are listed: those with a hit (about 4.6% of all), similar ones and a draw of the others.
SMILES,GPR7 antagonist,OX1R antag-1,TAAR1 ag,OX1R antag-2,CHO parental Ca,TAAR1 antag,GPR7 antag conf,MCHR1 antagonist,TAAR1 ag conf,Ga16 nonsel ag,TAAR1 desens,Ga16 nonsel ant
CC(C)(C)NC(=O)CN(Cc1ccc2c(c1)OCO2)C(=O)CNS(=O)(=O)c1ccc(F)cc1,6,-15,0,18,-10,-16,nt,nt,nt,nt,nt,nt
CCOC(=O)N1CCN(C(=O)c2ccc(OC)c(S(=O)(=O)N3CCOCC3)c2)CC1,-7,-15,4,22,-8,8,nt,nt,nt,nt,nt,nt
Cc1ccc(-n2c(SCC(N)=O)nnc2-c2ccc(S(=O)(=O)N3CCCCC3)cc2)c(C)c1,35*,-15,38*,10,-2,13,45*,18,29,16*,32,34*
CC(=O)Nc1ccc(Sc2ncccc2C(=O)Nc2ccc(F)cc2)cn1,62*,101*,174*,-1,72*,104*,98*,98*,150*,113*,106*,89*
O=S1(=O)CC2SC(=S)N(Cc3ccccc3)C2C1 (configuration not stated),-15,-15,2,6,-11,-9,nt,nt,nt,nt,nt,nt
O=C(CN1C(=O)/C(=C/c2ccccc2)Sc2ccccc21)NCCCN1CCOCC1,-2,-1,0,9,-18,-1,nt,nt,nt,nt,nt,nt
c1ccc2c(c1)nc(NC1CCCCC1)c1nncn12,-7,-23,2,19,-3,-2,nt,nt,nt,nt,nt,nt
CN1C(=O)/C(=C\c2ccc(N(C)C)cc2)OC1=S,44*,nt,100*,nt,nt,62*,44*,52*,87*,116*,58*,68*
Cc1cc(C)nc(/N=C(\N)Nc2cccc(OCc3ccccc3)c2)n1,97*,73*,124*,9,40*,107*,91*,105*,112*,83*,106*,90*
CCCCOc1ccc(S(=O)(=O)n2c(C)nc3ccccc32)cc1,16,5,-1,8,-4,-9,nt,nt,nt,nt,nt,nt
Cc1nc2ccc(NS(=O)(=O)c3ccc(F)cc3F)cc2s1,nt,9,4,6,-18,6,nt,nt,nt,nt,nt,nt
CCCC(=O)NC(=S)Nc1ccc(S(=O)(=O)Nc2ccc(OCC)cc2)cc1,29*,13,74*,3,5,34,53*,67*,85*,35*,66*,39*
